# Measured values as given in ChEMBL document CHEMBL1148734, “Structure-activity relationships of phenyl-furanyl-rhodanines as inhibitors of RNA polymerase with antibacterial activity on biofilms” (J Med Chem, 2007).
# Activity calls are given as the source filed them. The rule behind the calls is not given here.
# Key:
# Escherichia coli [1] = assay: Antibacterial activity against Escherichia coli tolC CGSC 5633; format: functional
# CHO = assay: Cytotoxicity against CHO cells; format: cell-based, Cricetulus griseus; details: chinese hamster
# How it was run: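 CHO cells grown in RPMI with 5% fetal calf serum, then exposed to compounds 24 h at 37 °C without serum. MTT added at 300 µg/mL final, 3 h at 37 °C dark; acidified isopropanol added, 1 h at room temperature; OD at 595 nm.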
# [2] = system: Staphylococcus epidermidis; assay: Antibacterial activity against Staphylococcus epidermidis CIP 105777; format: functional
# Escherichia coli [3] = assay: Inhibition of RNA polymerase sigma-70 transcription in Escherichia coli at 10 uM; format: functional
# Staphylococcus aureus [4] = assay: Antibacterial activity against multidrug resistant Staphylococcus aureus 49589; format: functional
# How it was run: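 Broth microdilution MIC following CLSI. Compounds were predissolved in DMSO and tested as serial 2-fold dilutions at final 100 to 0.4 µg/mL. Inoculum was 5 × 10⁵ CFU/mL, and plates were read after 18 h at 37 °C.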
# [5] = system: Staphylococcus epidermidis; assay: Antibacterial activity against Staphylococcus epidermidis RP62A; format: functional
# Bacillus anthracis = assay: Antibacterial activity against Bacillus anthracis 9131; format: functional
# Staphylococcus aureus [6] = assay: Antibacterial activity against Staphylococcus aureus CIP 76.25; format: functional
# Streptococcus pneumoniae = assay: Antibacterial activity against Streptococcus pneumoniae CIP 103566; format: functional
# Clostridioides difficile = assay: Antibacterial activity against Clostridium difficile DSM 1296; format: functional
Molecule,MIC (Escherichia coli [1]),Activity (CHO),MIC [2],inhibition at 10 µM (Escherichia coli [3]),Activity (Staphylococcus aureus [4]),further results
O=C(O)c1ccc(-c2ccc(/C=C3\Sc4ccccc4C3=O)o2)cc1,> 100 µg/mL,>= 100 ug ml-1,> 100 µg/mL,30%,,
Cc1onc(-c2ccccc2)c1C(=O)N[C@@H]1C(=O)N2[C@@H]1SC(C)(C)[C@@H]2C(=O)O,,,,,inactive,
Cc1nnc(SCC2=C(C(=O)O)N3C(=O)[C@@H](NC(=O)Cn4cnnn4)[C@H]3SC2)s1,,,,,inactive,
CC1COc2c(N3CCN(C)CC3)c(F)cc3c(=O)c(C(=O)O)cn1c23 (centres undefined),,,,,inactive,
C=CCN1C(=O)/C(=C/c2ccc(-c3ccccc3)o2)SC1=S,3.13 µg/mL,>= 100 ug ml-1,≥ 100 µg/mL,46%,,MIC [5]: ≥ 100 µg/mL; MIC (Bacillus anthracis): 0.78 µg/mL; MIC (Staphylococcus aureus [6]): ≥ 100 µg/mL; MIC (Streptococcus pneumoniae): ≥ 100 µg/mL; MIC (Clostridioides difficile): ≥ 100 µg/mL; MIC (Staphylococcus aureus [4]): ≥ 100 µg/mL
C=CCN1C(=O)/C(=C/c2ccc(Cc3ccc(C(=O)O)cc3)o2)SC1=S,≥ 100 µg/mL,>= 100 ug ml-1,≥ 100 µg/mL,63%,,
C=CCN1C(=O)/C(=C/c2ccc(-c3ccc([N+](=O)[O-])cc3)o2)SC1=S,≥ 100 µg/mL,>= 100 ug ml-1,≥ 100 µg/mL,3%,,
NC[C@H]1O[C@H](O[C@H]2[C@H](O)[C@@H](O[C@H]3O[C@H](CO)[C@@H](O)[C@H](N)[C@H]3O)[C@H](N)C[C@@H]2N)[C@H](N)C[C@@H]1O,,,,,inactive,
GENTAMICIN,,,,,inactive,
C[C@@H]1O[C@@H]1P(=O)(O)O,,,,,Active,
COCCN1C(=O)N/C(=C\c2ccc(-c3cccc(C(=O)O)c3)o2)C1=O,≥ 100 µg/mL,>= 100 ug ml-1,≥ 100 µg/mL,85%,,
C=CCN1C(=O)/C(=C/c2ccc(-c3cccc(N)c3)o2)SC1=S,≥ 100 µg/mL,>= 100 ug ml-1,≥ 100 µg/mL,11%,,
CCn1cc(C(=O)O)c(=O)c2cc(F)c(N3CCNCC3)cc21,,,,,inactive,
C#CCN1C(=O)S/C(=C\c2ccc(-c3ccc(C(=O)O)cc3)o2)C1=O,> 100 µg/mL,>= 100 ug ml-1,> 100 µg/mL,100%,,
CC1(C)S[C@@H]2[C@H](NC(=O)Cc3ccccc3)C(=O)N2[C@H]1C(=O)O,,,,,inactive,
O=C1NC(=O)/C(=C/c2ccc(-c3ccc(C(=O)O)cc3)o2)N1,≥ 100 µg/mL,>= 100 ug ml-1,≥ 100 µg/mL,55%,,
CO[C@H]1/C=C/O[C@@]2(C)Oc3c(C)c(O)c4c(O)c(c(/C=N/N5CCN(C)CC5)c(O)c4c3C2=O)NC(=O)/C(C)=C\C=C\[C@H](C)[C@H](O)[C@@H](C)[C@@H](O)[C@@H](C)[C@H](OC(C)=O)[C@@H]1C,,,,,inactive,
CN[C@H](CC(C)C)C(=O)N[C@H]1C(=O)N[C@@H](CC(N)=O)C(=O)N[C@H]2C(=O)N[C@H]3C(=O)N[C@H](C(=O)N[C@H](C(=O)O)c4cc(O)cc(O)c4-c4cc3ccc4O)[C@H](O)c3ccc(c(Cl)c3)Oc3cc2cc(c3O[C@@H]2O[C@H](CO)[C@@H](O)[C@H](O)[C@H]2O[C@H]2C[C@](C)(N)[C@H](O)[C@H](C)O2)Oc2ccc(cc2Cl)[C@H]1O,,,,,Active,
CC(=O)O[C@H]1C[C@@]2(C)[C@@H](C[C@@H](O)[C@H]3[C@@]4(C)CC[C@@H](O)[C@@H](C)[C@@H]4CC[C@@]32C)/C1=C(\CCC=C(C)C)C(=O)O,,,,,Active,
C=CCN1C(=O)/C(=C/c2ccc(-c3cc(N)cc(C(=O)O)c3)o2)SC1=S,≥ 100 µg/mL,>= 100 ug ml-1,≥ 100 µg/mL,71%,,

Molecule,MIC (Escherichia coli [1]),Activity (CHO),MIC [2],inhibition at 10 µM (Escherichia coli [3]),Activity (Staphylococcus aureus [4]),further results
C=CCN1C(=O)/C(=C/c2ccc(-c3cccc(C(F)(F)F)c3)o2)SC1=S,≥ 100 µg/mL,>= 100 ug ml-1,≥ 100 µg/mL,,,
NCC[C@H](O)C(=O)N[C@@H]1C[C@H](N)[C@@H](O[C@H]2O[C@H](CN)[C@@H](O)[C@H](O)[C@H]2O)[C@H](O)[C@H]1O[C@H]1O[C@H](CO)[C@@H](O)[C@H](N)[C@H]1O,,,,,inactive,
C=CCN1C(=O)/C(=C/c2ccc(-c3ccccc3C(=O)O)o2)SC1=S,≥ 100 µg/mL,>= 100 ug ml-1,≥ 100 µg/mL,72%,,
CC1(C)S[C@@H]2[C@H](NC(=O)[C@H](N)c3ccc(O)cc3)C(=O)N2[C@H]1C(=O)O,,,,,inactive,
C=CCN1C(=O)S/C(=C\c2ccc(-c3ccc(C(=O)O)cc3)o2)C1=O,≥ 100 µg/mL,>= 100 ug ml-1,≥ 100 µg/mL,75%,,
CC[C@H]1OC(=O)[C@H](C)[C@@H](O[C@H]2C[C@@](C)(OC)[C@@H](O)[C@H](C)O2)[C@H](C)[C@@H](O[C@@H]2O[C@H](C)C[C@H](N(C)C)[C@H]2O)[C@](C)(O)C[C@@H](C)C(=O)[C@H](C)[C@@H](O)[C@]1(C)O,,,,,inactive,
CC(=O)/N=C1\NC(=O)/C(=C/c2ccc(-c3ccc(C(=O)O)cc3)o2)S1,≥ 100 µg/mL,>= 100 ug ml-1,≥ 100 µg/mL,98%,,
C=CCN1C(=O)/C(=C/c2ccc(-c3ccc(OP(=O)(O)O)cc3)o2)SC1=S,≥ 100 µg/mL,50 µg/mL,≥ 100 µg/mL,,,
CN(C)[C@@H]1C(O)=C(C(N)=O)C(=O)[C@@]2(O)C(O)=C3C(=O)c4c(O)cccc4[C@@](C)(O)[C@H]3C[C@@H]12,,,,,inactive,
CCC[C@@H]1C[C@@H](C(=O)N[C@@H]([C@H]2O[C@H](SC)[C@H](O)[C@@H](O)[C@H]2O)[C@H](C)Cl)N(C)C1,,,,,inactive,
O=C1NC(=S)S/C1=C\c1ccc(-c2ccc(C(=O)O)cc2)o1,≥ 100 µg/mL,>= 100 ug ml-1,≥ 100 µg/mL,82%,,
O=C(O)CN1C(=O)/C(=C/c2ccc(-c3cccc(C(=O)O)c3)o2)SC1=S,≥ 100 µg/mL,>= 100 ug ml-1,≥ 100 µg/mL,17%,,
CCN1CCN(C(=O)N[C@@H](C(=O)N[C@@H]2C(=O)N3[C@@H]2SC(C)(C)[C@@H]3C(=O)O)c2ccccc2)C(=O)C1=O,,,,,inactive,
C=CCN1C(=O)/C(=C/c2ccc(-c3ccc4c(c3)C(=O)OC4)o2)SC1=S,≥ 100 µg/mL,50 µg/mL,≥ 100 µg/mL,5%,,
CN1C(=O)/C(=C/c2ccc(-c3cccc(C(=O)O)c3)o2)SC1=S,> 100 µg/mL,>= 100 ug ml-1,> 100 µg/mL,89%,,
O=C(O)c1cccc(-c2ccc(C=C3C(=O)c4ccccc4C3=O)o2)c1,50 µg/mL,50 µg/mL,50 µg/mL,72%,,
C=CCN1C(=O)/C(=C/c2ccc(-c3ccc(C(=O)OC)cc3)o2)SC1=S,≥ 100 µg/mL,>= 100 ug ml-1,≥ 100 µg/mL,10%,,
C=CCN1C(=O)/C(=C/c2ccc(-c3ccc(S(=O)(=O)O)cc3)o2)SC1=S,≥ 100 µg/mL,>= 100 ug ml-1,≥ 100 µg/mL,9%,,
C=CCN1C(=O)/C(=C/c2ccc(-c3cccc(Cl)c3)o2)SC1=S,12.5 µg/mL,>= 100 ug ml-1,≥ 100 µg/mL,76%,,
